Experiment [1] has as its system L1210. Nature of the experiment: Antitumor activity in the mice with intraperitoneal implanted L1210 lymphoid leukemia at the dose of 17.7 and 27.7 mg/kg/day x 5 was determined as mean survival of treated group compared to untreated; 10.5/9.5. The format is functional, Mus musculus. In a few lines:
(§1)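 C3D2F1/J female mice (C3H/HeJ female × DBA/2J male), groups of six to eight, average weight 25 g. Inoculated ip with 1 × 10^6 L1210 ascites cells taken from DBA/2Ha donor mice bearing 3-5 day old tumors. Compounds were dissolved in 0.154 N NaOH, neutralized with 0.154 N HCl (final 0.9% NaCl), and given ip daily for 5 days from 24 h post-implant. Median survival T/C; ILS = (T/C − 1) × 100; 30-day survivors counted.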

Experiment [2] relates to L1210. In words: Antitumor activity in mice with intraperitoneal implanted L1210 lymphoid leukemia at the dose 9.2 and 14.5 mg/kg/day x 5 was determined as weight change (g/mouse) on 8th day. The format is functional. An outline of the steps:
(§2)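 Female C3D2F1/J mice (C3H/HeJ × DBA/2J), groups of six to eight, average weight 25 g. Each mouse got 1 × 10^6 L1210 ascites cells ip, taken from DBA/2Ha donor mice bearing 3-5 day tumors. Compound was dissolved in 0.154 N NaOH and neutralized with 0.154 N HCl (final 0.9% NaCl). Dosed ip daily ×5, starting 24 h after implant. Recorded body weight change on day 8, survival range, median survival and 30-day survivors. ILS = (T/C − 1) × 100.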

In experiment [3] the test system is L1210. In words: Antitumor activity in mice with intraperitoneal implanted L1210 lymphoid leukemia at the dose 17.7 and 27.7 mg/kg/day x 5 was determined as weight change (g/mouse) on 8th day. The format is functional. In a few lines: as §2
For experiment [4], the system named is L1210. Nature of the experiment: Antitumor activity in the mice with intraperitoneal implanted L1210 lymphoid leukemia at the dose of 9.2 and 14.5 mg/kg/day x 5 was determined as mean survival of treated group compared to untreated; 12/11. It is filed as functional, Mus musculus.
Experiment [5] deals with L1210. Nature of the experiment: Antitumor activity in the mice with intraperitoneal implanted L1210 lymphoid leukemia at the dose 17.7 and 27.7 mg/kg/day x 5 was determined and number of animals survived on 30 th day were reported; 0/8. It is filed as functional, Mus musculus. In a few lines:
as §2

In experiment [6] the test system is L1210. In words: Antitumor activity in the mice with intraperitoneal implanted L1210 lymphoid leukemia at the dose 9.2 and 14.5 mg/kg/day x 5 was determined as percentage increase in the life span as compared with control tumor bearers. The format is functional, Mus musculus. An outline of the steps: as §1
In experiment [7] the test system is L1210. Nature of the experiment: Antitumor activity in the mice with intraperitoneal implanted L1210 lymphoid leukemia at the dose 17.7 and 27.7 mg/kg/day x 5 was determined as Survival time in days; Range is 7-17 days. It is filed as functional, Mus musculus. In a few lines: as §2
For experiment [8], the system named is L1210. Nature of the experiment: Antitumor activity in the mice with intraperitoneal implanted L1210 lymphoid leukemia at the dose 9.2 and 14.5 mg/kg/day x 5 was determined as Survival time in days; Range is 12-16 days. It is filed as functional, Mus musculus. In a few lines: as §1
In experiment [9] the test system is L1210. In words: Antitumor activity in the mice with intraperitoneal implanted L1210 lymphoid leukemia at the dose 17.7 and 27.7 mg/kg/day x 5 was determined as percentage increase in the life span as compared with control tumor bearers. The format is functional, Mus musculus. In a few lines: as §2
The subject of experiment [10] is L1210. Nature of the experiment: Antitumor activity in the mice with intraperitoneal implanted L1210 lymphoid leukemia at the dose 9.2 and 14.5 mg/kg/day x 5 was determined and number of animals survived on 30 th day were reported; 0/6. The format is functional, Mus musculus. In a few lines: as §1
The test system of experiment [11] is L1210. In words: Antitumor activity in the mice with intraperitoneal implanted L1210 lymphoid leukemia at the dose of 75 mg/kg/day x 5 was determined as mean survival of treated group compared to untreated; 18/9.5. The format is functional, Mus musculus.
Experiment [12] relates to L1210. In words: Antitumor activity in the mice with intraperitoneal implanted L1210 lymphoid leukemia at the dose of 50 mg/kg/day x 5 was determined as mean survival of treated group compared to untreated; 20.5/8. It is filed as functional, Mus musculus.
The test system of experiment [13] is L1210. In words: Antitumor activity in mice with intraperitoneal implanted L1210 lymphoid leukemia at the dose 75 mg/kg/day x 5 was determined as weight change (g/mouse) on 8th day. It is filed as functional. An outline of the steps: (§3)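 C3D2F1/J female mice (C3H/HeJ × DBA/2J), groups of six to eight, average 25 g, inoculated ip with 1 × 10^6 L1210 ascites cells taken from DBA/2Ha donor mice carrying 3-5 day tumors. Compound dissolved in 0.154 N NaOH, then neutralized with 0.154 N HCl to give 0.9% NaCl. Given ip daily for 5 consecutive days starting 24 h after implantation. Body weight change per mouse recorded on day 8.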

Experiment [14] deals with L1210. In words: In Vitro evaluation for the antiproliferative activity by observing the growth inhibition of L1210 lymphoid leukemia cells in culture at 72 hour. It is filed as functional, Mus musculus. An outline of the steps: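 Growth of L1210 lymphoid leukemia cells in culture measured by Trypan blue exclusion of viable cells after 72 h of drug exposure. ED50 is the concentration giving 50% growth inhibition. In some runs the compound was first preincubated in medium at 37 °C for 24 or 48 h before the assay.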

The subject of experiment [15] is L1210. Nature of the experiment: Antitumor activity in mice with intraperitoneal implanted L1210 lymphoid leukemia at the dose 25 mg/kg/day x 5 was determined as weight change (g/mouse) on 8th day. The format is functional. An outline of the steps: as §3
Experiment [16] concerns L1210. Nature of the experiment: Antitumor activity in mice with intraperitoneal implanted L1210 lymphoid leukemia at the dose 50 mg/kg/day x 5 was determined as weight change (g/mouse) on 8th day. The format is functional. In a few lines: as §3
For experiment [17], the system named is L1210. Nature of the experiment: Antitumor activity in the mice with intraperitoneal implanted L1210 lymphoid leukemia at the dose 25 mg/kg/day x 5 was determined and number of animals survived on 30 th day were reported; 1/8. The format is functional, Mus musculus. An outline of the steps: as §2
Experiment [18] relates to L1210. Nature of the experiment: Antitumor activity in the mice with intraperitoneal implanted L1210 lymphoid leukemia at the dose 50 mg/kg/day x 5 was determined as Survival time in days; Range is 14-24 days. It is filed as functional, Mus musculus. In a few lines: as §2
For experiment [19], the system named is L1210. In words: Antitumor activity in the mice with intraperitoneal implanted L1210 lymphoid leukemia at the dose 50 mg/kg/day x 5 was determined and number of animals survived on 30 th day were reported; 0/8. The format is functional, Mus musculus. An outline of the steps:
as §2

The subject of experiment [20] is L1210. Nature of the experiment: Antitumor activity in the mice with intraperitoneal implanted L1210 lymphoid leukemia at the dose 75 mg/kg/day x 5 was determined and number of animals survived on 30 th day were reported; 1/8. It is filed as functional, Mus musculus. In a few lines: as §1
Experiment [21] has as its system L1210. In words: Antitumor activity in the mice with intraperitoneal implanted L1210 lymphoid leukemia at the dose 50 mg/kg/day x 5 was determined as percentage increase in the life span as compared with control tumor bearers. It is filed as functional. Particulars: Mus musculus, L1210, ip. An outline of the steps:
as §1

Experiment [22] relates to L1210. Nature of the experiment: Antitumor activity in the mice with intraperitoneal implanted L1210 lymphoid leukemia at the dose 75 mg/kg/day x 5 was determined as percentage increase in the life span as compared with control tumor bearers. It is filed as functional. Particulars: Mus musculus, L1210, ip. An outline of the steps: as §1
Experiment [23] deals with L1210. Nature of the experiment: Antitumor activity in the mice with intraperitoneal implanted L1210 lymphoid leukemia at the dose 75 mg/kg/day x 5 was determined as Survival time in days; Range is 15-37 days. It is filed as functional, Mus musculus. In a few lines: as §1
For experiment [24], the system named is L1210. In words: Antitumor activity in the mice with intraperitoneal implanted L1210 lymphoid leukemia at the dose 25 mg/kg/day x 5 was determined as Survival time in days; Range is 13- >45 days. It is filed as functional, Mus musculus. An outline of the steps:
as §2

Experiment [25] relates to L1210. Nature of the experiment: Antitumor activity in the mice with intraperitoneal implanted L1210 lymphoid leukemia at the dose 25 mg/kg/day x 5 was determined as percentage increase in the life span as compared with control tumor bearers. The format is functional. The following applies: Mus musculus, L1210, ip. In a few lines: as §2
The test system of experiment [26] is L1210. Nature of the experiment: Antitumor activity in the mice with intraperitoneal implanted L1210 lymphoid leukemia at the dose of 25 mg/kg/day x 5 was determined as mean survival of treated group compared to untreated; 17.5/9.5. It is filed as functional, Mus musculus. An outline of the steps: as §1

For `C[C@]12CCC(=O)C=C1CC[C@H]1[C@@H]3CC[C@](O)(C(=O)CO)[C@@]3(C)C[C@H](O)[C@@]12F.Nc1ccn([C@@H]2O[C@H](CO)[C@@H](O)[C@@H]2O)c(=O)n1`, the figures for the T/C in the experiment on L1210 [1] and in the experiment with L1210 [4] were 10.5 and 12, respectively. Also, the Weight change in the experiment with L1210 [2] is -4.47 g mouse-1; with L1210 [3] it was -3.48 g mouse-1. Moreover, the Survivors in the experiment on L1210 [5] and in the experiment with L1210 [10] was 0 each time. For the same molecule, the ILS in the experiment on L1210 [6] stood at 9%; in the experiment with L1210 [9] it was 11%. Moreover, the Survival time in the experiment with L1210 [7] came to 7 days; in the experiment with L1210 [8], 12 days.
As to `C[C@H]1C[C@@H]2[C@H]([C@@H](O)C[C@@]3(C)[C@H]2CC[C@]3(O)C(=O)COP(=O)(O)OC[C@H]2O[C@@H](n3ccc(N)nc3=O)[C@@H](O)[C@@H]2O)[C@@]2(C)C=CC(=O)C=C12`, the figures for the T/C with L1210 [11], in the experiment on L1210 [12] and with L1210 [26] were 18, 20.5 and 17.5, respectively. The Weight change with L1210 [13] is -1.07 g mouse-1; in the experiment on L1210 [15], 2 g mouse-1; with L1210 [16], -1.08 g mouse-1. For the same molecule, in the experiment on L1210 [14], the “ED 50” value was found to be 450 nM. For the same molecule, the Survivors in the experiment on L1210 [17] was found to be 1; in the experiment on L1210 [19], 0; in the experiment with L1210 [20] it was 1. For the same molecule, the Survival time stood at 14 days in the experiment with L1210 [18], 15 days with L1210 [23] and 13 days in the experiment with L1210 [24]. In the experiment with L1210 [21], the increase in life span (ILS) at 50 mg/kg/day was determined as 156%. For the same molecule, the ILS at 75 mg/kg/day with L1210 [22] turned out to be 90%. The molecule further had an ILS at 25 mg/kg/day in the experiment on L1210 [25] of 84%.

(Values after ChEMBL document CHEMBL1121364, “Nucleoside conjugates as potential antitumor agents. 3. Synthesis and antitumor activity of 1-(beta-D-arabinofuranosyl)cytosine conjugates of corticosteroids” (1980).)
